Results as given in ChEMBL document CHEMBL1136122, “Are 5'-O-carbamate-2',3'-dideoxythiacytidine new anti-HIV and anti-HBV nucleoside drugs or prodrugs?” (Bioorg Med Chem Lett, 2003).

Key:
[1] = tested on: MT4; experiment: In vitro concentration required to inhibit the cytopathicity of HIV-1 IIIB on MT-4 cell; format: functional, cell-based; conditions: Homo sapiens
How it was run: (§1)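 EC50 is reported with standard deviation. In MT-4 cells it is 50% protection from HIV-1 cytopathicity. In PBMCs it is 50% inhibition of HIV-1 replication.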

[2] = tested on: HepG2; experiment: In vitro concentration required to inhibit HBV DNA secretion by HepG2.2.15 transfected by HBV; format: functional, cell-based; conditions: Homo sapiens
How it was run: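 Used HepG2.2.15 cells stably transfected with HBV, following a standard procedure. EC50 is the concentration giving 50% inhibition of HBV DNA secretion, reported with standard deviation.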

[3] = In vitro concentration required to cause death of uninfected PBMCs cell (peripheral blood mononuclear cells); format: functional; conditions: Homo sapiens, PBMC
[4] = In vitro concentration required to inhibit the HIV-1 LA1 replication on PBMCs cell (peripheral blood mononuclear cells); format: functional, cell-based; conditions: Homo sapiens, PBMC; how it was run: as §1
[5] = tested on: MT4; experiment: In vitro concentration required to cause death of uninfected MT-4 cell; format: functional; conditions: Homo sapiens
[6] = Selectivity (CC50/EC50) for death of uninfected PBMCs to that of inhibition of […] of HIV-1 LA1 on PBMCs (peripheral blood mononuclear cells); format: functional
[7] = Selectivity (CC50/EC50) for death of uninfected MT4 cell to that of inhibition of cytopathicity of HIV-1 IIIB on MT-4 cell; format: functional
[8] = tested on: MT4; experiment: In vitro concentration required to inhibit the cytopathicity of HIV-1 IIIB on MT-4 cell; NA=no activity; format: functional, cell-based, Homo sapiens; how it was run: as §1

SMILES	EC50 [1] [µM]	EC50 [2] [µM]	CC50 [3] [µM]	EC50 [4] [µM]	CC50 [5] [µM]	SI [6]	SI [7]	EC50 [8]
Nc1ccn(C2CSC(COC(=O)NCCCCO)O2)c(=O)n1 (centres undefined)	> 200	5	> 10	> 10	> 217	–	–	–
CCOP(=O)(CNC(=O)OCC1OC(n2ccc(N)nc2=O)CS1)OCC (centres undefined)	126	> 5	> 10	10	> 233	>1	>2	–
NCCCCNC(=O)OCC1OC(n2ccc(N)nc2=O)CS1 (centres undefined)	15	1	> 10	10	> 218	>1	>14	–
NCCCNC(=O)OCC1OC(n2ccc(N)nc2=O)CS1 (centres undefined)	27	1	> 10	1	> 282	>10	>10	–
CCCCNC(=O)OCC1OC(n2ccc(N)nc2=O)CS1 (centres undefined)	26	1	> 10	5	> 283	>2	>11	–
CCCNC(=O)OCC1OC(n2ccc(N)nc2=O)CS1 (centres undefined)	32	5	> 10	10	> 285	>1	>9	–
Nc1ccn(C2CSC(COC(=O)NCCCCCCO)O2)c(=O)n1 (centres undefined)	75	5	> 10	10	> 208	>1	>3	–
Nc1ccn(C2CSC(COC(=O)NCP(=O)(O)O)O2)c(=O)n1 (centres undefined)	–	5	> 10	> 10	> 322	–	–	Not Active
NCCCOC(=O)OCC1OC(n2ccc(N)nc2=O)CS1 (centres undefined)	0.3	0.5	> 10	0.01	> 17	>1000	>57	–
NCCCCOC(=O)OCC1OC(n2ccc(N)nc2=O)CS1 (centres undefined)	0.8	1	> 10	0.1	> 218	> 100	>260	–
Nc1ccn(C2CSC(COC(=O)NCCCO)O2)c(=O)n1 (centres undefined)	> 254	1	> 10	> 10	> 281	>1	–	–
Nc1ccn([C@@H]2CS[C@H](CO)O2)c(=O)n1 [LAMIVUDINE]	0.4	0.4	> 10	0.01	> 44	>1000	>107	–
